Reference: ChEMBL document CHEMBL2440008, “Identification of 2-aminooxazole amides as acyl-CoA: diacylglycerol acyltransferase 1 (DGAT1) inhibitors through scaffold hopping strategy” (Bioorg Med Chem Lett, 2013)
In brackets after ≈: the same amount, converted by molar mass. Blank lines part the entries; values can stand above or below the molecule they belong to.

Experiments:
[1] = target: T1, Cytochrome P450 3A4 (Homo sapiens, UniProt P08684); experiment: Inhibition of CYP3A4 (unknown origin) preincubated prior to substrate addition; type: ADME
T1 sequence (P08684 whole entry): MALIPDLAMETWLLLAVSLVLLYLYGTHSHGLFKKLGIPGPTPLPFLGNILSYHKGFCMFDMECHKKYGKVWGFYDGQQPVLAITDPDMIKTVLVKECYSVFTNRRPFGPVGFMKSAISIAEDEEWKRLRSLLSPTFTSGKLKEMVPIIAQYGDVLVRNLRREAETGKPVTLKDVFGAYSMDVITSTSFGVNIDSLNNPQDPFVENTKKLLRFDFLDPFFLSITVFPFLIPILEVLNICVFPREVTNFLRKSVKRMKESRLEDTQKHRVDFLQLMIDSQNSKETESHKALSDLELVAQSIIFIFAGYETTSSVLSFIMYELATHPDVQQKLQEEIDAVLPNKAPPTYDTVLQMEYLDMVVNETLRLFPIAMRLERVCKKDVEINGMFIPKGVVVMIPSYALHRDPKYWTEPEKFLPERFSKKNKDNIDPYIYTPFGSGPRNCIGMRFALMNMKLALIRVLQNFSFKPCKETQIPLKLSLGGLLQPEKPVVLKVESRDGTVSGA

[2] = target: T2, Cytochrome P450 2D6 (Homo sapiens, UniProt P10635); experiment: Inhibition of CYP2D6 (unknown origin) coincubated with substrate
Target sequence in this assay (P10635 whole entry, looked up): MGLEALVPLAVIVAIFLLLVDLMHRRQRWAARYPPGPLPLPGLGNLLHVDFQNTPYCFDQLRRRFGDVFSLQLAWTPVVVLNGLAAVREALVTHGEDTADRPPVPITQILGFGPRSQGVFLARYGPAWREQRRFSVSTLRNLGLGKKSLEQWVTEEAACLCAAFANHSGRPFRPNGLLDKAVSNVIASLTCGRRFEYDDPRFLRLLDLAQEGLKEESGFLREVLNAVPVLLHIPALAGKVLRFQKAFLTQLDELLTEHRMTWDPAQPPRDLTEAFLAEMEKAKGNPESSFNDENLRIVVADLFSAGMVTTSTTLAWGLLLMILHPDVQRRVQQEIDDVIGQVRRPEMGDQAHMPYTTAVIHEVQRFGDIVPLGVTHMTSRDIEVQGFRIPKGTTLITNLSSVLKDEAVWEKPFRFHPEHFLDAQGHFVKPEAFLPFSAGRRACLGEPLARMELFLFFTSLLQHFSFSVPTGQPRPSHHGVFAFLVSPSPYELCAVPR

[3] = tested on: Mus musculus; experiment: Antidyslipidemic activity in C57BL/6J mouse postprandial triglyceridemia model assessed as reduction in plasma triglyceride level at 10 mg/kg, po treated 15 mins prior to corn oil-challenge measured after 2 hrs by colorimetric method relative to control; type: functional; set-up: scale not given: the % may be the effect or the level left
How it was run: (§1)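 Male C57BL/6J mice fasted overnight; oral dose in 20% hydroxypropyl-b-cyclodextrin vehicle (vehicle alone for controls) 15 min before 0.25 mL corn oil challenge at time 0. Terminal blood taken by heart puncture under anesthesia at 2 h; plasma triglycerides measured colorimetrically by enzymatic TG reagent with absorbance read on a microplate reader, compared with vehicle-treated controls.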

[4] = Clearance in human hepatocytes measured per 10^6 cells; type: ADME, cell-based, Hepatocyte; details: read-out: CLH
[5] = target: T3, Cytochrome P450 2C9 (Homo sapiens, UniProt P11712); experiment: Inhibition of CYP2C9 (unknown origin) preincubated prior to substrate addition; type: ADME
T3 sequence (P11712 whole entry): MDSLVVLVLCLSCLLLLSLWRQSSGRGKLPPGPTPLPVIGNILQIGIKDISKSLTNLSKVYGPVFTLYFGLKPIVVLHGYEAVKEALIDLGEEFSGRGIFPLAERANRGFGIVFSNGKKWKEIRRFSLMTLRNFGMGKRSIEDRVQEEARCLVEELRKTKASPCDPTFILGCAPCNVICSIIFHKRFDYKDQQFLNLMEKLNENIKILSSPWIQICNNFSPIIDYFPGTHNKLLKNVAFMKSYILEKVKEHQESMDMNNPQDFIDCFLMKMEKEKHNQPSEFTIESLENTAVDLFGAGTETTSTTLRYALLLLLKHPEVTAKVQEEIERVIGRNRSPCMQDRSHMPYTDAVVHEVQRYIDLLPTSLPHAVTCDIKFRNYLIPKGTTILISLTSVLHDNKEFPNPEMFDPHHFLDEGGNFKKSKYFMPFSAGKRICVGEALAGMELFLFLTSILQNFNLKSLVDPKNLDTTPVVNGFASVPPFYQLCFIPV

[6] = target: T1, Cytochrome P450 3A4; experiment: Inhibition of CYP3A4 (unknown origin) coincubated with substrate; type: ADME
[7] = Plasma protein binding (unknown origin); type: ADME, cell-free; details: read-out: PPB (converted)
[8] = target: T2, Cytochrome P450 2D6; experiment: Inhibition of CYP2D6 (unknown origin) preincubated prior to substrate addition; type: ADME
Target sequence in this assay (P10635 whole entry): as the sequence (P10635 whole entry, looked up) above

[9] = target: T3, Cytochrome P450 2C9; experiment: Inhibition of CYP2C9 (unknown origin) coincubated with substrate; type: ADME
[10] = AUC in po dosed rat; type: ADME, organism-based; details: plasma
[11] = target: T4, Diacylglycerol O-acyltransferase 1 (Mus musculus, UniProt Q9Z2A7); experiment: Inhibition of mouse DGAT-1
T4 sequence (Q9Z2A7 whole entry): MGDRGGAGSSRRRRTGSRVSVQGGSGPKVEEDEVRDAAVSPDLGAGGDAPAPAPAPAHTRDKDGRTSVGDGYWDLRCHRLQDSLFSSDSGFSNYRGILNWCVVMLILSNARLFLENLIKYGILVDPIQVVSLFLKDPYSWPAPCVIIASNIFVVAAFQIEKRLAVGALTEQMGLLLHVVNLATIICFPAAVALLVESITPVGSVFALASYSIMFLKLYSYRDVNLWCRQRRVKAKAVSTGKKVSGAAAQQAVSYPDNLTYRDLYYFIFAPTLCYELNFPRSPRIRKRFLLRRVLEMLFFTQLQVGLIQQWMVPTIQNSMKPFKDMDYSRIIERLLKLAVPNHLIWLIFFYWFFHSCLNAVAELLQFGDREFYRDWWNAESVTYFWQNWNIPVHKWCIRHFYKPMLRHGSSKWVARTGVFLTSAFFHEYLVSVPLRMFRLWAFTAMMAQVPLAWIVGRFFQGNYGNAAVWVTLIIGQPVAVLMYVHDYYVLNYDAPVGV

[12] = target: hERG (Homo sapiens, UniProt Q12809); experiment: Inhibition of human ERG at 10 uM relative to control
Chain of hERG (Q12809 whole entry): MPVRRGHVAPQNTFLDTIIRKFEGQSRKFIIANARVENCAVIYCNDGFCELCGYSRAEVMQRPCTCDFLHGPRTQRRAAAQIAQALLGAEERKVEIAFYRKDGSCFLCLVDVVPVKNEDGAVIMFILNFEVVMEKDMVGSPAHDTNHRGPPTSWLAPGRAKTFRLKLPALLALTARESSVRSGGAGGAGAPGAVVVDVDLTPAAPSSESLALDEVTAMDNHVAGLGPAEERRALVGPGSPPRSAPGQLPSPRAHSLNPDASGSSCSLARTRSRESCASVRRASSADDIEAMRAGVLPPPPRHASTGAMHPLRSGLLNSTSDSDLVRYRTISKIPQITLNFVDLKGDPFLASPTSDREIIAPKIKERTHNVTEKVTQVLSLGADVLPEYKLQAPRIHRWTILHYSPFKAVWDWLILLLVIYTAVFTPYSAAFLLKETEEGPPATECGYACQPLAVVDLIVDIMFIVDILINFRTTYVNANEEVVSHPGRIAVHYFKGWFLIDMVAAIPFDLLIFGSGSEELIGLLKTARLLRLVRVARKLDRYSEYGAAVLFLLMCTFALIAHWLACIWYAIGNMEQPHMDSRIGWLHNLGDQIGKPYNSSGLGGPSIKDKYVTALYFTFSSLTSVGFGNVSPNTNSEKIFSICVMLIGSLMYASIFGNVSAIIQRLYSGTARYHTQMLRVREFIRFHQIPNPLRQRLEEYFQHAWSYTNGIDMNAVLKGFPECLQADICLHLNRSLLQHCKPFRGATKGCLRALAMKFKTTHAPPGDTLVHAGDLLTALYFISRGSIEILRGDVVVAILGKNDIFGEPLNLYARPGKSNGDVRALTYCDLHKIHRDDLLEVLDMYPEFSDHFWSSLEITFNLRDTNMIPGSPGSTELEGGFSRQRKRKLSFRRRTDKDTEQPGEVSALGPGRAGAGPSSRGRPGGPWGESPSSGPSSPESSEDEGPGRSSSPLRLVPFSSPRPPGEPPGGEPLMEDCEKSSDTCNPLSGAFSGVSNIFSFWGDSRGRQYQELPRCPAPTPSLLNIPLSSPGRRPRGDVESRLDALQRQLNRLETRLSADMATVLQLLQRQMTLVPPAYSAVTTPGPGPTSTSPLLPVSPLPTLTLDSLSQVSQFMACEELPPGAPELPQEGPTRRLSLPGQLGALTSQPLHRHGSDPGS

[13] = Solubility of the compound; type: physicochemical
[14] = tested on: Mus musculus; experiment: Antidyslipidemic activity in C57BL/6J mouse postprandial triglyceridemia model assessed as reduction in plasma triglyceride level at 3 mg/kg, po treated 15 mins prior to corn oil-challenge measured after 2 hrs by colorimetric method relative to control; type: functional; set-up: scale not given: the % may be the effect or the level left; how it was run: as §1

Compound: O=C(Nc1ccc(N2CCN(C(=O)OC3CCCC3)CC2)nc1)c1oc(N2CCCCC2)nc1C(F)(F)F
Activity [3]: -27%

Compound: O=C(Nc1ccc(N2CCN(C(=O)Oc3ccccc3Cl)CC2)nc1)c1oc(N2CCCCC2)nc1C(F)(F)F
IC50 [11]: 1.39 µM

Compound: O=C(Nc1ccc(N2CCN(c3ncccc3Cl)CC2)nc1)c1oc(N2CCCCC2)nc1C(F)(F)F
IC50 [11]: 2.27 µM

Compound: COCCN(C)c1ccc(NC(=O)c2oc(-c3ccccc3)nc2C(F)(F)F)cn1
AUC [10]: 12.7 µM·h | IC50 [11]: 2.85 µM

Further lines, with some results ahead:

IC50 [1]: > 20 µM | IC50 [2]: > 20 µM | hepatocyte CLint [4]: 24.2 µL/min/1e6 cells | IC50 [5]: > 20 µM | IC50 [6]: > 20 µM | fraction unbound [7]: 0.004 | IC50 [8]: > 20 µM | IC50 [9]: > 20 µM | AUC [10]: 69 µM·h | IC50 [11]: 1.2 µM | solubility [13]: 100 µM (≈ 51.1 µg/mL)
Compound: CC(C)OC(=O)N1CCN(c2ccc(NC(=O)c3oc(N4CCCCC4)nc3C(F)(F)F)cn2)CC1
Activity [3]: -12% | inhibition at 10 µM [12]: 40%

IC50 [1]: 5 µM | IC50 [2]: > 20 µM | hepatocyte CLint [4]: 16.9 µL/min/1e6 cells | IC50 [5]: 9.7 µM | IC50 [6]: > 20 µM | fraction unbound [7]: 0.001 | IC50 [8]: > 20 µM | IC50 [9]: 6.4 µM | AUC [10]: 25 µM·h | IC50 [11]: 0.026 µM | solubility [13]: 10 µM (≈ 5.78 µg/mL)
Compound: O=C(Nc1ccc(N2CCN(C(=O)Nc3ccccc3Cl)CC2)nc1)c1oc(N2CCCCC2)nc1C(F)(F)F
Activity [3]: -63% | Activity [14]: -28%

IC50 [11]: 0.134 µM
Compound: O=C(Nc1ccc(N2CCCN(C(=O)Nc3ccccc3Cl)CC2)nc1)c1oc(N2CCCCC2)nc1C(F)(F)F
